# Experimental data taken from ChEMBL document CHEMBL4732207, “Design, Synthesis and Structure-Activity Relationship Studies of Glycosylated Derivatives of Marine Natural Product Lamellarin D” (Eur J Med Chem, 2021).
# pIC50: −log10 of the molar value. Calls of active or inactive are those of the source. The calls are words filed in the database; no cut-off is given here.
# Key:
# MDA-MB-231 [1] = assay: Cytotoxicity against human MDA-MB-231 cells assessed as reduction in cell viability incubated for 72 hrs by MTT assay; type: functional, cell-based; conditions: MDA-MB-231, 72 h
# How it was run: (§1)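 Cells resuspended in DMEM plus 10% FBS and seeded at 5 000 cells/well. They were incubated overnight at 37 °C in 5% CO2, then exposed to serial dilutions for 72 h at 37 °C. Medium was replaced with fresh medium containing 0.5 mg/mL MTT for 4 h, formazan dissolved in DMSO, and A540 read. Proliferation = A540 treated/control ×100%. IC50 is the concentration inhibiting proliferation by 50%.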
# HGC-27 = assay: Cytotoxicity against human HGC-27 cells assessed as reduction in cell viability incubated for 72 hrs by MTT assay; type: functional, cell-based; conditions: HGC-27, 72 h; how it was run: as §1
# HepG2 = assay: Cytotoxicity against human HepG2 cells assessed as reduction in cell viability incubated for 72 hrs by MTT assay; type: functional, cell-based; conditions: HepG2, 72 h; how it was run: as §1
# A549 = assay: Cytotoxicity against human A549 cells assessed as reduction in cell viability incubated for 72 hrs by MTT assay; type: functional, cell-based; conditions: A549, 72 h; how it was run: as §1
# HCT-116 = assay: Cytotoxicity against human HCT-116 cells assessed as reduction in cell viability incubated for 72 hrs by MTT assay; type: functional, cell-based; conditions: HCT-116, 72 h; how it was run: as §1
# [2] = Aqueous solubility of compound in deionized water by HPLC-HRMS analysis; type: physicochemical; conditions: buffer
# [3] = target: T1, DNA topoisomerase 1 (Homo sapiens) (UniProt P11387); assay: Inhibition of topoisomerase 1 (unknown origin) assessed as reduction in relaxation of supercoiled plasmid pBR322 DNA at 10 uM incubated for 30 mins by agarose gel electrophoresis
# T1 sequence (whole entry): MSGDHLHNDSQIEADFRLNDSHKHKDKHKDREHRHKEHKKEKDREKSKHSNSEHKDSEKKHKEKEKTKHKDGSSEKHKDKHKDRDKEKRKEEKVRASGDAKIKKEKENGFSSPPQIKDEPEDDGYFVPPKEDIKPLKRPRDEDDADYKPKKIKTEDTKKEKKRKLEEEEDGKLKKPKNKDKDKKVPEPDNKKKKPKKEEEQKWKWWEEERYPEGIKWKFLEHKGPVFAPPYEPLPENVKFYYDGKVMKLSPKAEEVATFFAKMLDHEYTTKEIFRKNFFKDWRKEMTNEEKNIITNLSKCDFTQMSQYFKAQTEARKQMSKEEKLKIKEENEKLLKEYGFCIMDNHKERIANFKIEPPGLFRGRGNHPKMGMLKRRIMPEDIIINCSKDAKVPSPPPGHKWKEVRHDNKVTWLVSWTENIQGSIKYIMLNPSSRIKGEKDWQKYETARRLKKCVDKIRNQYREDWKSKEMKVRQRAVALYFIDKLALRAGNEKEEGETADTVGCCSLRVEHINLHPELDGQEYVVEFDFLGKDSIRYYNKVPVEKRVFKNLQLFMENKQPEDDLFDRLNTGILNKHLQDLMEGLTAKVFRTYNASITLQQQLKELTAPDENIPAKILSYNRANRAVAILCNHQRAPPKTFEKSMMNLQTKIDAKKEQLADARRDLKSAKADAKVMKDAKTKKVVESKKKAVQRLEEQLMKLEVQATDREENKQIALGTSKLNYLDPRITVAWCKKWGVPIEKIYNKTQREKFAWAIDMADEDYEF
# How it was run: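 Reaction mix held 10X Topo I buffer, supercoiled pBR322 (250 ng), Topo I (2 U) and compound at 10 µM, incubated 37 °C for 30 min. Stopped with 10% SDS, then proteinase K digestion for 30 min. Products run on 1% agarose without stain, post-stained with 4s Green for 50 min and imaged under UV. Read-out is loss of relaxation.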
# MDA-MB-231 [4] = assay: Induction of cell cycle arrest in human MDA-MB-231 cells assessed as increase in accumulation of G2/M phase incubated for 24 hrs by PI staining based flow cytometry analysis; type: functional; conditions: dose 10-50 nM
# How it was run: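 MDA-MB-231 cells (5 × 10^5) seeded in six-well plates, cultured overnight at 37 °C, then treated at 10, 20 or 50 nM for 24 h. Lamellarin D was the positive control at 20 and 50 nM. Cells were trypsinized, washed twice in PBS and fixed in 70% ethanol overnight at −20 °C. After washing, cells were stained with propidium iodide. Phase distribution was read by flow cytometry.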
# MDA-MB-231 [5] = assay: Induction of apoptosis in human MDA-MB-231 cells at 50 nM incubated for 24 hrs by annexin-V-FITC and PI staining based flow cytometry analysis; type: functional, cell-based
Structure (SMILES),pIC50 (MDA-MB-231 [1]),pIC50 (HGC-27),pIC50 (HepG2),pIC50 (A549),pIC50 (HCT-116),solubility [2],inhibition [3],Activity (MDA-MB-231 [4]),Activity (MDA-MB-231 [5])
COc1cc(-c2c3c4cc(OC)c(O[C@@H]5O[C@H](CO)[C@H](O)[C@H](O)[C@H]5O)cc4oc(=O)c3n3ccc4cc(O)c(OC)cc4c23)ccc1O,7.60,7.05,7.24,7.70,7.74,0.12 nM,,,
COc1cc2c(cc1O)oc(=O)c1c2c(-c2ccc(O[C@@H]3O[C@H](CO)[C@@H](O)[C@H]3O)c(OC)c2)c2c3cc(OC)c(O)cc3ccn21,5.68,6.65,6.48,6.18,6.21,,,,
COc1cc2c(cc1O)oc(=O)c1c2c(-c2ccc(O[C@@H]3O[C@H](CO)[C@@H](O)[C@H](O)[C@H]3O)c(OC)c2)c2c3cc(OC)c(O)cc3ccn21,< 4.30,< 4.30,4.37,< 4.30,4.58,0.41 nM,Active,,
COc1cc2c(cc1O)oc(=O)c1c2c(-c2ccc(O[C@H]3O[C@H](CO)[C@@H](O)[C@H](O)[C@@H]3O)c(OC)c2)c2c3cc(OC)c(O)cc3ccn21,< 4.30,4.50,< 4.30,< 4.30,< 4.30,0.14 nM,Active,,
COc1cc(-c2c3c4cc(OC)c(O[C@@H]5O[C@H](CO)[C@@H](O)[C@H](O)[C@H]5O)cc4oc(=O)c3n3ccc4cc(O)c(OC)cc4c23)ccc1O,7.47,6.79,7.82,8.52,8.00,2 nM,,Dose-dependent effect,Active
COc1cc(-c2c3c4cc(OC)c(O)cc4oc(=O)c3n3ccc4cc(O[C@@H]5O[C@H](CO)[C@@H](O)[C@H](O)[C@H]5O)c(OC)cc4c23)ccc1O,7.49,6.94,7.62,7.33,7.85,257.78 nM,,,
COc1cc(-c2c3c4cc(OC)c(O)cc4oc(=O)c3n3ccc4cc(O[C@H]5O[C@H](CO)[C@@H](O)[C@H](O)[C@@H]5O)c(OC)cc4c23)ccc1O,5.70,6.66,5.41,5.49,5.85,0.23 nM,,,
COc1cc(-c2c3c4cc(OC)c(O[C@H]5O[C@H](CO)[C@@H](O)[C@H](O)[C@@H]5O)cc4oc(=O)c3n3ccc4cc(O)c(OC)cc4c23)ccc1O,6.50,6.86,6.24,6.43,6.69,0.37 nM,,,
COc1cc(-c2c3c4cc(OC)c(O)cc4oc(=O)c3n3ccc4cc(O[C@@H]5O[C@H](CO)[C@H](O)[C@H](O)[C@H]5O)c(OC)cc4c23)ccc1O,7.74,6.94,7.32,7.89,7.43,235.82 nM,,,
COc1cc2c(ccn3c2c(-c2ccc(O[C@@H]4O[C@H](CO)[C@@H](O)[C@H](O)[C@H]4O)c(OC)c2)c2c4cc(OC)c(O[C@@H]5O[C@H](CO)[C@@H](O)[C@H](O)[C@H]5O)cc4oc(=O)c23)cc1O,5.13,5.14,4.54,4.79,5.17,257.55 nM,Active,,
COc1cc2c(cc1O)oc(=O)c1c2c(-c2ccc(O[C@@H]3O[C@H](CO)[C@@H](O)[C@H](O)[C@H]3O)c(OC)c2)c2c3cc(OC)c(O[C@@H]4O[C@H](CO)[C@@H](O)[C@H](O)[C@H]4O)cc3ccn21,4.88,4.57,4.40,4.86,5.28,96.75 nM,Active,,
COc1cc(-c2c3c4cc(OC)c(O[C@@H]5O[C@H](CO)[C@@H](O)[C@H](O)[C@H]5O)cc4oc(=O)c3n3ccc4cc(O[C@@H]5O[C@H](CO)[C@@H](O)[C@H](O)[C@H]5O)c(OC)cc4c23)ccc1O,7.44,7.13,6.93,7.59,7.40,182.31 nM,,,
COc1cc(-c2c3c4cc(OC)c(O)cc4oc(=O)c3n3ccc4cc(O[C@@H]5O[C@H](CO)[C@@H](O)[C@H]5O)c(OC)cc4c23)ccc1O,5.29,5.91,6.03,5.38,5.89,,,,
COc1cc(-c2c3c4cc(OC)c(O[C@@H]5O[C@H](CO)[C@@H](O)[C@H]5O)cc4oc(=O)c3n3ccc4cc(O)c(OC)cc4c23)ccc1O,5.57,6.06,6.20,5.54,5.94,,,,
COc1cc2c(cc1O)oc(=O)c1c2c(-c2ccc(O[C@@H]3O[C@H](CO)[C@H](O)[C@H](O)[C@H]3O)c(OC)c2)c2c3cc(OC)c(O)cc3ccn21,< 4.30,4.78,< 4.30,< 4.30,4.86,0.49 nM,Active,,
COc1cc(-c2c3c4cc(OC)c(O)cc4oc(=O)c3n3ccc4cc(O)c(OC)cc4c23)ccc1O [LAMELLARIN D],7.51,6.63,7.06,8.40,7.60,0.56 nM,Active,Dose-dependent effect,
